# Screening data from PubChem BioAssay.
# Apaf-1 act: activators of human Apaf-1 apoptosome; O14727; Apaf-1 apoptosome caspase-3 activation, DEVD-Rh110 fluorescence; active compounds read low; activity change, negative = activation, % at 20 µM; actives 0.31% (n = 330,000); AID 489031;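 active = activity change at or below -40% at 20 µM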
#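 Material: biochemical Apaf-1 apoptosome reconstitution; Medium: 20 mM HEPES buffer, pH 7.5, containing CHAPS and BSA; Reagent: dATP, cytochrome c, and (Z-DEVD)2-Rh110 caspase-3 substrate; Times: 30 min preincubation, 50 min reaction, room temperature; Signal: Rh110 fluorescence, excitation 480 nm, emission 540 nm; Measure: Caspase-3 activity via Apaf-1.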
# Rh110 act interf: interferes with Rh110 fluorescence, flagging false Apaf-1 activators. shares compounds with Apaf-1 act. Rh110 fluorescence interference, quenched caspase reaction, Ex480/Em540. fluorescence interference (activity change), % at 20 µM, hits read low. 980 tested, under 10 active;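 active = mean activity change at or below -40% when tested at 20 µM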
# Apaf-1 act conf: confirmation of human Apaf-1 activators; shares compounds with Apaf-1 act; reconstituted apoptosome caspase-3 activity, DEVD-Rh110 fluorescence; active compounds read low; activity change, negative = activation, % at 20 µM; actives 5% (n = 980);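 active = mean activity change at or below -40%, meaning activation of 40% or more, at 20 µM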
# A number is an active result; . = inactive; / = no result shown. The list is a sample of the results.
SMILES,Apaf-1 act,Rh110 act interf,Apaf-1 act conf
CCOc1ccc(NS(=O)(=O)c2cc(C(=O)NCCCN3CCOCC3)ccc2C)cc1,.,/,/
O=C(COc1ccccc1)NCC(=O)NC1CCCCC1,-40,.,.
COc1ccc(N2CCN(C(=O)Cc3ccc(OC)c(OC)c3)CC2)cc1,-535,.,.
COc1cc(NC(C)CCCN)c2ncccc2c1 (stereo not drawn),.,/,/
CCS(=O)(=O)c1nc(S(=O)(=O)c2ccc(Cl)cc2)c(N2CCc3ccccc3C2)s1,-406,.,.
Cc1ncc([N+](=O)[O-])n1CCN1C(=O)c2ccccc2C1=O,-143.9,.,.
O=c1[nH]c(Nc2ccccc2Cl)cc2ccccc12,.,/,/
O=C(CC1Nc2cccc3cccc(c23)NC1=O)Nc1ccccc1 (stereo not drawn),.,/,/
CN(Cc1ccccc1)C(=O)CN1C(=O)NC(C)(c2ccc(C(C)(C)C)cc2)C1=O (stereo not drawn),.,/,/
CCN1CCCC1CNC(=O)c1cc2c(-c3ccc(Cl)cc3)nn(C)c2s1 (stereo not drawn),.,/,/
CCOc1cc(CNc2ccc(N3CCCC3)cc2)cc(Cl)c1OC,.,/,/
Nc1ccc(N(CCO)CCO)cc1,.,/,/
Cc1cc(Nc2cccc(Cl)c2)nc(NCc2ccccc2)n1,.,/,/
COc1ccc(C(CCN2CCCC(C)C2)c2c(OC)cc(OC)c3c(-c4ccccc4)cc(=O)oc23)cc1 (stereo not drawn),.,/,/
COc1ccc2cc1Oc1ccc(cc1)C[C@H]1c3c(cc4c(c3Oc3cc5c(cc3OC)CCN(C)[C@@H]5C2)OCO4)CCN1C,.,/,/
CCOC(=O)c1nn(-c2ccccc2C)c(=O)c2c(N)scc12,.,/,/
CN(C)CCC(c1ccc(Br)cc1)c1ccccn1 (stereo not drawn),.,/,/
COc1cccc(-c2sc3cc(OC)c(OC)cc3c2-c2ccc(OCCN3CCCCC3)cc2)c1,.,/,/
Cc1nc2c(=O)[nH]c(=S)n(C)c2nc1C,-263,.,.
COC(=O)C1=C(C)N(Cc2ccccc2)C(=NCC(C)C)N[C@H]1c1cccc(F)c1,.,/,/
Nc1nc2ccc(OC(F)(F)F)cc2s1,.,/,/
Cc1cccc2cc(C(c3nnnn3CC3CCCO3)N3CCc4ccccc4C3)c(=O)[nH]c12 (stereo not drawn),.,/,/
Cc1cc(C)n(CCNC(=O)C2CCC(=O)N(CCc3cccc(F)c3)C2)n1 (stereo not drawn),-456,.,.
COC(=O)Cn1cnc2c(cnn2-c2ccccc2)c1=O,-197,.,.
C#CCOCCOCCOCCNc1nc(N2CCN(C(=O)CCCCCCCCCCNC(=O)[C@H](CO)n3cc(CCCSC)nn3)CC2)nc(N2CCN(C(=O)CCCCCCCCCCNC(=O)[C@H](CCCCN)n3cc(C[C@@H](C)CC)nn3)CC2)n1,.,/,/
SMILES,Apaf-1 act,Rh110 act interf,Apaf-1 act conf
OCc1cc(C(O)CNCCCCCCOCCCCc2ccccc2)ccc1O (stereo not drawn),.,/,/
COc1ccc(-c2sc3cc4c(cc3c2-c2ccc(OCCN3CCCCC3)cc2)OCO4)cc1,.,/,/
Cc1nn2c(-c3ccncc3)nnc2c2ccccc12,.,/,/
O=S(=O)(Nc1ccc(S(=O)(=O)Nc2ncccn2)cc1)c1ccccc1,-510,.,.
COc1ccc(C(C)(C)C)cc1NC(=O)CNc1cccc2ccccc12,.,/,/
CN1CCN(CCc2nc3cc(NC(=O)COc4ccccc4)ccc3n2C)CC1,.,/,/
CC1=NN(c2ccccc2)C(=O)/C1=C/c1ccc(Cl)cc1,.,/,/
O=C(Nc1ccc2c(c1)OCO2)C1CCCCN1S(=O)(=O)c1ccccc1 (stereo not drawn),-95,.,.
CC(C)C(=O)Nc1cccc(-c2cn3ccsc3n2)c1,.,/,/
CCCCCCNC(=O)N[C@@H](C(=O)NCCC[C@H]1CN2C(=NC[C@@H]2Cc2ccccc2)N1CCc1cccc(OC)c1)C(C)C,.,/,/
COc1ccc2c(c1)OC[C@H]1[C@H]2N2C(=O)c3cc(OC)c(OC)cc3NC(=O)[C@@]2(C)[C@H]1c1ccccc1,-143,.,.
Cc1[nH]n(-c2ccccc2)c(=O)c1/C=N\NC(=O)C1COc2ccccc2O1 (stereo not drawn),.,/,/
CC1=NN(c2ccc(N)cc2)C(=O)C1,.,/,/
Oc1cc(NCCc2cccnc2)cc2cccnc12,.,/,/
